Only a selection was taken, and hits are over-represented in it overall.
Biofilm kill mix: mixtures killing C. albicans biofilm; AID 1242; C. albicans biofilm persisters + clotrimazole, fluorescence viability; primary screen in compound mixtures of four per well; 120,000 tested, 0.02% active; inhibition, % at 7.6 µM;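 active means inhibition above 30.3% in the primary screen of four-compound pools, then above 30% when the compound was retested; inconclusive means passed the primary limit but could not be retested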;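 further: compounds exposed to preformed 24 h biofilms for 48 h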
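Test system: C. albicans CAF4-2 wild-type biofilms; buffer or medium: RPMI/MOPS medium, pH 7.0; schedule: 24 h biofilm formation, then 48 h compound exposure, 37 °C; detection: Alamar Blue fluorescence; measure: percent inhibition of biofilm viability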
ROMK mod: modulates human ROMK potassium channel activity; Tet-inducible ROMK, thallium flux fluorescence; actives lie on both sides; B-score at 10 µM; 130,000 tested, 2% active; AID 1918;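 active means signal ratio slope over the read window, or its plate-corrected B-score, at least 3 SD from the plate mean, either direction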;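 further: B-score of the F/F0 ratio slope over 7 to 12 s after thallium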
Target sequence (P48048 whole entry, looked up): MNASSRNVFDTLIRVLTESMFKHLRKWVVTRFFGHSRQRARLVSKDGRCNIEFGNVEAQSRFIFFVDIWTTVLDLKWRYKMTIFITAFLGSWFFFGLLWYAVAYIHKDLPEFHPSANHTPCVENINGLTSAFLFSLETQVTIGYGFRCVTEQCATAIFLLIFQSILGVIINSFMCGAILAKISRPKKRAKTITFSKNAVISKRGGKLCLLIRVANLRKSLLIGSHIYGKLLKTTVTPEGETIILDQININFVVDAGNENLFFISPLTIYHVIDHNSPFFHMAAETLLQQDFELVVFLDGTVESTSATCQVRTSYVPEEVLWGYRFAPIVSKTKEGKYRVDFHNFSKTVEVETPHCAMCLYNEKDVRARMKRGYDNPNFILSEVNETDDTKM
ROMK hit retest: retested hit modulating human ROMK potassium channel | shares compounds with ROMK mod | ROMK thallium flux, fluorescence ratio; active compounds read low | normalized thallium flux (F/F0 slope) at 10 µM | 3,000 tested, 54% active;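 active means Flux at 10 µM at least 3 SD below or above vehicle control mean in one or both replicates; inconclusive means no clear call, values can overlap the other calls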
Of the large screens only hits and unclear results are named; the others gave an inactive call (follow-up assays come after a bar, where shown).

CC(C)Sc1cc(N2CCOCC2)nc(-c2ccccc2)n1	none
CC(=O)c1c(C)[nH]c(C(=O)OCc2ccccc2)c1C	none
O=C(Cn1cccc1)Nc1ccc(OC(F)(F)F)cc1	none (no result: Biofilm kill mix)
CC(C)Cn1c(O)c(/C=C2\C=NN=C2c2ccccc2)sc1=S	none (no result: ROMK mod)
CN(C)C(=S)c1ccccc1	none (no result: ROMK mod) | ROMK hit retest inactive
COc1ccc(CS(=O)(=O)/C(Cl)=C(/Cl)C(=O)Nc2ccc(OC)nc2)cc1	ROMK mod -2.8 (no result: Biofilm kill mix) | ROMK hit retest inconclusive
COc1cc(NC(=O)c2ccccc2[N+](=O)[O-])c(C(=O)O)cc1OC	none
CCOc1ccc(-n2c(O)cc(=O)[nH]c2=O)cc1	none
CN(Cc1ccccc1)Cc1nc2c(c(=O)n(C)c(=O)n2C)n1CCCc1ccccc1	ROMK mod -3.6 (no result: Biofilm kill mix) | ROMK hit retest 0.065
COc1ccc(N=C2SC(CC(=O)Nc3ccccc3)C(=O)N2CCN2CCOCC2)cc1 (stereo unspecified)	none
O=C(COc1ccc(Cl)cc1Cl)N1CCN(c2ccccn2)CC1	none
CC(=O)Nc1nc(-c2ccc3c(c2)CCN3S(C)(=O)=O)cs1	none
COc1cccc(N(CC(=O)NCc2ccco2)C(=O)CCC(=O)Nc2nccs2)c1	none (no result: ROMK mod)
Cc1cccc(NC(=O)Cc2cccs2)n1	none (no result: Biofilm kill mix)
COCc1cc(/C=N\NC(=O)c2ccc(Cl)cc2)ccc1OC	none
COc1cc(/C=C2\N=C(c3ccccc3)NNC2=O)cc(OC)c1OC	none (no result: ROMK mod)
CCc1ccc(/C=N/NC(=O)c2cc(-c3ccncc3)nc3ccccc23)s1	none (no result: ROMK mod)
CCCCOc1ccc2c(c1)/C(=C(\C(Cl)=C(Cl)Cl)[N+](=O)[O-])N2	ROMK mod -5.6 | ROMK hit retest 0.054
CCOC(=O)c1cnc2ccc(OCC)cc2c1NCc1ccccc1	none
N/C(=N\OC(=O)c1cccnc1)c1ccccc1Cl	none
Cc1ccc(C(=O)N/C(=C\c2ccc(-c3ccc([N+](=O)[O-])cc3)o2)C(=O)NC2CCS(=O)(=O)C2)cc1 (stereo unspecified)	none (no result: ROMK mod) | ROMK hit retest 0.047
CCSc1nnc(NC(=O)NC(CC)(C(F)(F)F)C(F)(F)F)s1	ROMK mod -4 (no result: Biofilm kill mix) | ROMK hit retest 0.058
CCOc1ccc2ncc(S(=O)(=O)c3ccccc3)c(N3CCN(c4ccc(OC)cc4)CC3)c2c1	none (no result: ROMK mod)
O=C(Cc1cccs1)NNC(=S)NCc1ccco1	ROMK mod -9.4 | ROMK hit retest inactive
COc1ccc(-n2c(SCc3cccnc3)nc3c(c2=O)SCC3)cc1OC	none
CC1CN(c2ccc([N+](=O)[O-])c(NCCOc3ccccc3)c2)CCN1 (stereo unspecified)	ROMK mod -2.5 | ROMK hit retest 0.062
COc1cccc(NC(=O)COC(=O)c2nc(Cl)ccc2Cl)c1	none
O=C(COc1cc(Cl)c(Cl)cc1Cl)N1CCN(c2ccccn2)CC1	ROMK mod -3 | ROMK hit retest 0.066
O=C(CNS(=O)(=O)c1cccs1)N1CCCC1	none (no result: Biofilm kill mix)
O=C1c2ccc(Br)cc2C(=O)N1c1ccc(Cc2ccncc2)cc1	none
O=C(O)C1C(C(=O)O)C1(c1ccccc1)c1ccccc1 (stereo unspecified)	none (no result: ROMK mod)
OC[C@@H]1CCCN1Cc1cn(-c2ccccc2)nc1-c1ccc2c(c1)OCO2	none
CCN(CC)S(=O)(=O)c1ccc(N2CCOCC2)c(NC(=O)Cc2ccc(Cl)cc2)c1	none (no result: ROMK mod) | ROMK hit retest inactive
O=C(CC(C(=O)O)c1ccccc1)Nc1ccccc1 (stereo unspecified)	none (no result: ROMK mod)
CC(=O)Nc1ccc(C(=O)N/N=C/c2cc(Br)cc(Br)c2O)cc1	none
O=C(CSc1nc2ccccc2c(=O)n1CCCN1CCOCC1)Nc1cccc(S(=O)(=O)N2CCCCCC2)c1	none
O=C(NNC(=O)c1cccc(-n2cnnn2)c1)c1ccccc1	none
N#CSCC(=O)c1cccc2ccccc12	none (no result: ROMK mod)
C/C=C/C(=O)OCC(=O)Nc1cc(OC)c([N+](=O)[O-])cc1C	none
COc1ccc(C)cc1N(C(=O)c1ccccc1F)c1nc2ccccc2s1	ROMK mod -2.5 | ROMK hit retest inactive
CNC(=O)c1nnsc1S(=O)c1ccc(Cl)cc1 (stereo unspecified)	ROMK mod -8.8 | ROMK hit retest 0.049
O=C(O)c1cccnc1SC1CC(=O)N(c2ccccc2)C1=O (stereo unspecified)	none
Cc1cc(OCC(=O)Nc2ccc(F)c(F)c2)nc(C(C)C)n1	none (no result: Biofilm kill mix)
Cc1ccccc1NC(=O)C1(NC(=O)c2cccc(N3C(=O)CSC3c3ccccc3)c2)CCCCC1 (stereo unspecified)	none (no result: Biofilm kill mix)
COc1cc(-c2nnc(CSc3nnc(Nc4ccc(C(C)C)cc4)s3)o2)cc(OC)c1OC	none (no result: ROMK mod)
O=[N+]([O-])/C(C(Cl)=C(Cl)Cl)=C1\Nc2ccccc2O1	none
CCCOc1ccc(N2C(=O)CC(NCCNc3ccc([N+](=O)[O-])cn3)C2=O)cc1 (stereo unspecified)	none (no result: ROMK mod)
CCOC(=O)c1cnc2ccc(OCC)cc2c1NCc1cccnc1	ROMK mod 3.7 | ROMK hit retest inactive
Cc1ccccc1NC(=O)c1ccc(-c2ccc(Cl)cc2Cl)o1	none (no result: Biofilm kill mix)
Cc1ccc(Cn2cccc2/C=C2/C(=N)N3C=CSC3=NC2=O)cc1	none
Cc1ccc(/C=C2\SC(N3CCCC3)=NC2=O)cc1	none
COC(=O)C(C(=O)OC)C(C[N+](=O)[O-])c1ccc(OC)c(OC)c1 (stereo unspecified)	none (no result: Biofilm kill mix)
Nc1nc2ccccc2n1C(=O)c1ccccc1	ROMK mod 2.1 | ROMK hit retest inactive
CCOC(=O)c1cnn(-c2ccccc2)c1-n1cccc1C(=O)C(=O)N(C)C	none
CC(C)(Oc1ccc(Cl)cc1)C(=O)N1CCC(C(N)=O)CC1	none
O=C(COC(=O)c1cc(-c2ccccc2)nc2ccccc12)Nc1ccc2c(c1)OCO2	none (no result: ROMK mod)
CC(=O)Nc1ccc(NC(=O)COC(=O)c2ccccn2)cc1	none
CCOc1cccc(C2C(C(=O)c3ccc(C)o3)=C(O)C(=O)N2c2nccs2)c1 (stereo unspecified)	ROMK mod -5.4 (no result: Biofilm kill mix) | ROMK hit retest 0.038
COc1cccc(NC(=O)CSc2nc3ccccc3c3nc4ccccc4n23)c1	none
COc1ccc(NS(=O)(=O)c2ccc(S(=O)(=O)N3CCCC3)cc2)cc1Cl	none (no result: Biofilm kill mix)
COc1ccc(S(=O)(=O)c2cnc3ccc(OC)cc3c2N2CCC3(CC2)OCCO3)cc1	none (no result: ROMK mod) | ROMK hit retest 0.05
CCCNC(=O)c1ccc2snnc2c1	none
CC1(C)C(=O)CC[C@]2(C)C3C(=O)C=C4[C@H]5C[C@@](C)(C(=O)O)CC[C@]5(C)CC[C@]4(C)[C@]3(C)CC[C@@H]12 (stereo partly specified)	none (no result: ROMK mod)
O=C(c1ccco1)N1CCN(C(=O)N2c3ccccc3Sc3ccccc32)CC1	ROMK mod -3 (no result: Biofilm kill mix) | ROMK hit retest inactive
O=C1C(=O)c2ccc(-c3ccccc3)cc2-c2ccccc21	none
O=C1N/C(=C\c2ccc(O)cc2)C(O)=C1C=NCc1ccccc1	ROMK mod 2.1 | ROMK hit retest inactive
Cc1ccc(Cl)cc1N1CCN(C(=O)Cc2cn(C)c3ccccc23)CC1	none (no result: Biofilm kill mix)
CCCCCOC(=O)c1ccc(NC(=O)c2ccco2)cc1	none (no result: Biofilm kill mix)
Cc1ccc(CN2CCC(c3nc4ccc(Cl)cc4[nH]3)CC2)cc1	none (no result: Biofilm kill mix, ROMK mod) | ROMK hit retest inconclusive
CC(=O)Nc1ccc(OCCOc2ccc(/C=C3/C(=N)N4C=CSC4=NC3=O)cc2)cc1	ROMK mod 4.1 | ROMK hit retest inconclusive
CCC1=NN2C(=N)/C(=C/c3c(C)nn(-c4ccccc4)c3Cl)C(=O)N=C2S1	ROMK mod -3.1 | ROMK hit retest 0.047
COc1ccc(N2CCN(C(=O)c3ccc(Cn4c(=S)[nH]c5ccc(N6CCOCC6)cc5c4=O)cc3)CC2)cc1	none
CCCNC(=O)CN1C(=O)NC(Cc2c[nH]c3ccccc23)C1=O (stereo unspecified)	none
CCOC(=O)CNC(=S)N(Cc1ccccc1)Cc1ccccc1F	none
CC(=O)Nc1ccc(-c2nnc(SCc3ccccc3C#N)n2C)cc1	none (no result: Biofilm kill mix)
Cc1cccc(NC(=S)NCC(c2cccnc2)N2CCOCC2)c1C (stereo unspecified)	none (no result: ROMK mod)
Cc1ccc(N2C(=S)NC3c4ccccc4OC2(C)C3C(=O)N(C)C)cc1 (stereo unspecified)	none
COc1ccc(C(C[N+](=O)[O-])C2(c3ccc(OC)c(OC)c3)C(=O)c3ccccc3C2=O)cc1 (stereo unspecified)	ROMK mod -5.1 | ROMK hit retest inconclusive
